Screens (PubChem BioAssay)
Scp-1 inhibitor – Scp-1 phosphatase inhibitors, primary screen, biochemical, colorimetric, uHTS; Carboxy-terminal domain RNA polymerase II polypeptide A small phosphatase 1 (Homo …; Recombinant Scp1, phosphopeptide, malachite green phosphate absorbance; inhibition, % at 20 µM; 340,000 compounds, 0.88% hits; AID 493091, 2011;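 active = inhibition above about 50% at 20 µM, limit read from the data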
Target sequence (Q9GZU7 76-261 limits assumed): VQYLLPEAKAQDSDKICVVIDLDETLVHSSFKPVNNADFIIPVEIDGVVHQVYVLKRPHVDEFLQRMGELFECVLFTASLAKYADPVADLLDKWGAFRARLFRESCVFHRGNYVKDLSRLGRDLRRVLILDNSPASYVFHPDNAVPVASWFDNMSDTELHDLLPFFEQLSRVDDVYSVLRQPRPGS
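System: SCP-1 catalytic domain; Reagent: Phospho 17-mer peptide substrate; Doses: one concentration, 20 µM, with 1.0% DMSO; Incubation: 45 min room-temperature reaction, 5 min colour, 30 min stabiliser; Signal: Phosphate-binding colour reagent, absorbance read at 630 nm.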
DNMT1 block – human DNMT1 methyltransferase inhibitors, primary screen, biochemical, molecular beacon, fluorescence, HinP1I cleavage, uHTS | inhibition (reported as % activation of signal), % at 10 µM | 360,000 compounds, 0.83% hits | AID 588458, 2011; in the data active = inhibition above about 50%
SUMO1 PPI mod – modulators of SUMO1 protein-protein interactions, primary screen, biochemical, uHTS; Small ubiquitin-related modifier 1 (Homo sapiens), P63165; SUMO1 binding to a labelled peptide, TR-FRET, 1 h; inhibition, % at 20 µM; 360,000 compounds, 0.33% hits; AID 602429, 2012; in the data active = inhibition above about 37%
GRK2 aptamer HTS – compounds blocking aptamer binding on GRK2 – biochemical, human GRK2, bead flow cytometry, HTS, primary screen. Beta-adrenergic receptor kinase 1 (Homo sapiens), P25098. FAM-aptamer displacement from GRK2. inhibition of aptamer binding, % at 10 µM. 330,000 compounds, 0.59% hits. AID 488847, 2010;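 active = inhibition of aptamer binding above 40%, roughly 3 SD of noise, on plates passing a quality check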;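 note: median bead fluorescence of bound FAM aptamer so fluorescent compounds give negative values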
STEP block – STEP phosphatase inhibitors, primary screen, biochemical, fluorescence intensity, uHTS | recombinant STEP, OMFP fluorogenic substrate | inhibition, % at 20 µM | 360,000 compounds, 0.25% hits | AID 588621, 2011;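 active = inhibition at 20 µM, scaled per plate between control wells, above about 37%, limit read from the data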
Target sequence (P54829 whole entry, looked up): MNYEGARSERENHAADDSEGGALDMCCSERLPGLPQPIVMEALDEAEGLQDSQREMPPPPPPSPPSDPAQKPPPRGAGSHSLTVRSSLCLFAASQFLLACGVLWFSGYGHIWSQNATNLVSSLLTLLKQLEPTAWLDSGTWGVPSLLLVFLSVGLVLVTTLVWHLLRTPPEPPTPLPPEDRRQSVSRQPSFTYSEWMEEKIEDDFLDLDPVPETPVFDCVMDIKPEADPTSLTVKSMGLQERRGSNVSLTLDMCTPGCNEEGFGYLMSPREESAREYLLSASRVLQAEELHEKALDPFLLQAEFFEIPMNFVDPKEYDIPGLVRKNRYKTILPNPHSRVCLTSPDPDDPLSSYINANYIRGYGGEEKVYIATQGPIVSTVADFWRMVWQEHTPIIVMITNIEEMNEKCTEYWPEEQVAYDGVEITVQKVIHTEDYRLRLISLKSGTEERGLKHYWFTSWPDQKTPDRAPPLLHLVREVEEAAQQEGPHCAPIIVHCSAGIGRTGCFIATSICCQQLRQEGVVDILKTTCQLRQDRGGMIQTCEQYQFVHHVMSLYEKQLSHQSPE
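Material: STEP (striatal-enriched tyrosine phosphatase) enzyme, cell-free; Compound dosing: 20 µM single dose in 1% DMSO; Technique: fluorescence read at 480 nm ex / 540 nm em; Times: reaction 20 min, ambient temperature; Medium: 50 mM Bis-Tris pH 6.0 with 2.5 mM DTT and 0.005% Tween 20; Also added: OMFP at 25 µM.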
LMPTP inh – LMPTP phosphatase inhibitors, primary screen, biochemical, fluorescence intensity, uHTS. recombinant LMPTP-A, OMFP fluorogenic substrate. AID 651560, 2012. Low molecular weight phosphotyrosine protein phosphatase (Homo sapiens), P24666. 360,000 compounds, 0.22% hits. inhibition, % at 20 µM;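 active = compounds that cut the enzyme signal by at least half of the control window in the single-dose screen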
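Assay system: LMPTP-A enzyme. Input: 0.625 nM LMPTP-A final. Probe or stimulus: 400 µM OMFP. Compound dosing: single 20 µM dose. Schedule: 50 min dark incubation at room temperature. Detection: fluorescence intensity of OMFP turnover product. Read-out: percent inhibition versus substrate-only and uninhibited controls. Benchmarks: no-enzyme low control, uninhibited high control.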
GRK2 CP1 – GRK2 aptamer-displacing inhibitors, retest, confirmation, biochemical, cherry pick 1, bead flow cytometry | shares compounds with GRK2 aptamer HTS | bead-bound GRK2, FAM-aptamer displacement | aptamer displacement, % at 10 µM | 2,000 compounds, 4% hits | AID 504451, 2011;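 active = aptamer displacement above 40%, near three times the noise of non-fluorescent compounds, on plates passing quality checks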;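 note: negative values mostly reflect intrinsic compound fluorescence rather than true enhancement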
Aptamer quench SP – aptamer fluorescence quenching in GRK2 counter-screen; shares compounds with GRK2 aptamer HTS; Carboxyfluorescein RNA aptamer on beads, flow cytometry quenching; stronger effect = lower value; fluorescence response (% of DMSO), % at 10 µM; 2,000 tested, under 10 active;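 active = compounds that quench the bead-bound fluorescent RNA probe, cutting fluorescence to under half of the solvent control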;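 note: counterscreen run without GRK2 so only probe quenching by compound is measured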
GRK2 CP2 – GRK2 aptamer-displacing inhibitors, hit retest, confirmation, biochemical, cherry pick 2, bead flow cytometry; shares compounds with GRK2 aptamer HTS; bead-bound GRK2, FAM-aptamer displacement; inhibition of aptamer binding, % at 10 µM; 360 tested, under 10 active; AID 504782, 2011;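 active = inhibition of aptamer binding above 40%, about triple the noise seen with nonglowing compounds, on plates passing quality control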;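 note: negative values mostly come from compounds that fluoresce themselves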
FAM quench CP2 – aptamer fluorescence quenching in GRK2 counter-screen; carboxyfluorescein RNA aptamer beads, flow cytometry quenching; stronger effect = lower value; AID 588494; shares compounds with GRK2 aptamer HTS; fluorescence response vs DMSO, % at 10 µM; 360 tested, under 10 active;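 active = response vs DMSO under 50%, meaning signal dropped by over half, treated as fluorescence quencher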;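 note: labelled aptamer on streptavidin beads without GRK2 as a quench counter-screen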
Large screens that a line does not name were inactive (follow-up assays come after a bar, where shown). This is a sample that favours compounds with a hit; in the whole collection about 2.2% have one here.

COc1ccc(CNC(=O)C2CCCN(Cc3nc(-c4cccc(C)c4)oc3C)C2)cc1 (stereo unspecified)	none | GRK2 CP1 inactive | Aptamer quench SP inactive
O=C(/C=C/c1ccco1)Nc1ccc(-c2nc3ccccc3[nH]2)cc1	GRK2 aptamer HTS 49 | GRK2 CP1 inactive | Aptamer quench SP inactive
CC1CCCC(NC(=O)COC(=O)c2cc(S(=O)(=O)N3CCOCC3)ccc2F)C1C (stereo unspecified)	GRK2 aptamer HTS 60 | GRK2 CP1 inactive | Aptamer quench SP inactive
COc1cccc(CN2CCC(C(=O)N3CCN(c4ccccc4F)CC3)CC2)c1OC	GRK2 aptamer HTS 60 | GRK2 CP2 inactive | FAM quench CP2 inactive
Fc1ccc(-c2cn(-c3ccccc3)c3[n+]2CCS3)cc1	GRK2 aptamer HTS 43 | GRK2 CP1 inactive | Aptamer quench SP inactive
Cc1ccc(S(=O)(=O)NCCC(=O)Nc2nnc(C)s2)cc1	GRK2 aptamer HTS 100.0 | GRK2 CP1 inactive | Aptamer quench SP inactive
O=C(CCC(=O)N1CCN(c2ccccc2F)CC1)N1CCN(c2ccccc2)CC1	none | GRK2 CP1 inactive | Aptamer quench SP inactive
OCCCN=c1cc(-c2ccccc2)oc2ccc(Cl)cc12	none
COc1cccc(OC)c1C(=O)OCC(=O)NCC(C)C	GRK2 aptamer HTS 96.0 | GRK2 CP1 inactive | Aptamer quench SP inactive
COC(=O)c1ccc(-c2nc(O)c(C)s2)cc1	none
CCNC(=O)C1(C)CCN(Cc2csc(-c3ccccc3)n2)C1 (stereo unspecified)	none (no result: Scp-1 inhibitor, GRK2 aptamer HTS)
COc1ccc(NC(=O)c2ccc(-c3ccc(-c4noc(C)n4)cc3C)cc2)cc1N1CCN(C)CC1	none | GRK2 CP1 inactive | Aptamer quench SP inactive
O=C(c1cccc(S(=O)(=O)N2CCc3ccccc32)c1)N1CCN(c2ccccc2)CC1	none (no result: GRK2 aptamer HTS) | GRK2 CP1 inactive | Aptamer quench SP inactive
CCOC(=O)N1CCC(N(CCN(C)C)C(=S)Nc2ccccc2OC)CC1	none
O=c1[nH]c(CN2CCN(C/C=C/c3ccccc3)CC2)nc2ccccc12	none | GRK2 CP2 inactive | FAM quench CP2 inactive
Cc1ccccc1C(NC(=O)C1CCN(Cc2ccc(Oc3ccccc3)cc2)CC1)c1ccsc1 (stereo unspecified)	none (no result: Scp-1 inhibitor, GRK2 aptamer HTS)
O=C(c1ccc2c(=O)n(CCc3ccccc3)c(=O)[nH]c2c1)N1CCN(c2ccccc2)CC1	GRK2 aptamer HTS 88 | GRK2 CP1 inactive | Aptamer quench SP inactive
Cc1ccc(N2C(=O)[C@@H]3C(C(=O)CN4C(=O)c5ccccc5C4=O)=NN[C@@H]3C2=O)c(C)c1	GRK2 aptamer HTS 41 | GRK2 CP1 inactive | Aptamer quench SP inactive
COC(=O)[C@H](Cc1ccccc1)NC(=O)N1CCN(c2ccc(F)cc2)CC1	none | GRK2 CP1 inactive | Aptamer quench SP inactive
COc1cccc(CNC(=O)CSc2nnc3c(n2)[nH]c2ccc(C)cc23)c1	none
Cc1nc(SCC(=O)NCc2ccco2)[nH]c(=O)c1C	none | GRK2 CP2 inactive | FAM quench CP2 inactive
CC(C)[C@@H](NC(=O)OC(C)(C)C)c1cc(C(=O)c2c(-c3ccccc3)[nH]c3ccccc23)c(N)s1	none (no result: Scp-1 inhibitor, DNMT1 block, GRK2 aptamer HTS, STEP block)
O=S1(=O)CC(N2CCCCC2)CN1C1CCCCC1 (stereo unspecified)	none (no result: Scp-1 inhibitor, GRK2 aptamer HTS)
COCCCNC(=S)NC1CC2CCC(C1)N2Cc1ccccc1 (stereo unspecified)	none
Cc1cc(-c2nc(-c3ccncc3)no2)ccc1[N+](=O)[O-]	none | GRK2 CP1 inactive | Aptamer quench SP inactive
O=C(COc1ccccc1)NCc1ccco1	none (no result: GRK2 aptamer HTS)
Cc1ccc(C2C3=C(CCCC3=O)Nc3nc(SCC(=O)NCc4ccco4)[nH]c(=O)c32)cc1 (stereo unspecified)	none | GRK2 CP2 inactive | FAM quench CP2 inactive
O=C(Nc1ccncc1)c1cccc2ccccc12	GRK2 aptamer HTS 49 | GRK2 CP1 inactive | Aptamer quench SP inactive
COC(=O)/C=C1\OC(C2CC2)c2ccccc21 (stereo unspecified)	none (no result: Scp-1 inhibitor, DNMT1 block, GRK2 aptamer HTS, STEP block)
CC[C@]12c3[nH]c4ccc(Cl)cc4c3CCN1C(=O)[C@@H](CC(=O)NCC13CC4CC(CC(C4)C1)C3)C[C@@H]2C(=O)N1CCN(C(=O)c2ccco2)CC1	none
CC1=C(C(=O)N2CCCCCC2)CC(CC(=O)NC2CCCC2)C(=O)N1Cc1ccccc1 (stereo unspecified)	none (no result: Scp-1 inhibitor, GRK2 aptamer HTS)
COc1ccc(/C(O)=C2/C(=O)C(=O)N(CCN(C)C)C2c2ccc(OC)c(OC)c2)c(C)c1 (stereo unspecified)	GRK2 aptamer HTS 71 | GRK2 CP1 inactive | Aptamer quench SP inactive
CCCCCC(=O)N1C[C@@H](n2cc(COC(=O)c3ccccc3)nn2)[C@H](O)C[C@@H]1c1ccc(C)cc1	none (no result: Scp-1 inhibitor, GRK2 aptamer HTS)
CSCCC(NS(=O)(=O)c1ccccc1F)C(=O)NCc1cccs1 (stereo unspecified)	GRK2 aptamer HTS 61 | GRK2 CP1 inactive | Aptamer quench SP inactive
COCCCn1c(SCC(=O)N(C)C)nnc1-c1ccccc1	GRK2 aptamer HTS 99.0 | GRK2 CP1 inactive | Aptamer quench SP inactive
S=C(NCCc1ccccc1)N1CCc2ccccc2C1	GRK2 aptamer HTS 95 | GRK2 CP1 inactive | Aptamer quench SP inactive
CCCOC(=O)CCCN1C(=O)/C(=C2\SC(=S)N(CCCC(=O)OCCC)C2=O)SC1=S	GRK2 aptamer HTS 60.0 | GRK2 CP1 inactive | Aptamer quench SP inactive
Cc1cccnc1NC(=O)CCNC(=O)c1ccccc1Cl	GRK2 aptamer HTS 44 | GRK2 CP2 inactive | FAM quench CP2 inactive
COCCNC(=O)c1ccc(C)c(NC(=O)C2=C(C)OCCS2)c1	none
Cc1ccc(N2CCC3CC2c2cc(-c4ccc(C(F)(F)F)cc4)ccc23)cc1 (stereo unspecified)	none (no result: Scp-1 inhibitor, GRK2 aptamer HTS)
CCOc1ccc(NC(=O)c2cc3ccccc3cc2O)cc1	none | GRK2 CP1 inactive | Aptamer quench SP inactive
Cc1nc2c(ccc3c2ccc2nc(C)sc23)s1	none (no result: DNMT1 block, SUMO1 PPI mod, STEP block, LMPTP inh) | GRK2 CP2 inactive | FAM quench CP2 inactive
CN(C(=O)CSc1nnc(CN2CCCC2)n1Cc1ccccc1)c1ccccc1	none
